High-throughput results deposited in PubChem by several laboratories.
ALR inh: inhibitors of human ALR sulfhydryl oxidase, primary screen, biochemical, H2O2 detection, HRP-luminol luminescence, single point; FAD-linked sulfhydryl oxidase ALR (Homo sapiens), P55789; AID 485317, 2010; purified ALR, DTT oxidation; inhibition, % (no concentration beside the values); hit rate 3.8% among 290,000;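 active = mean replicate inhibition above about 79%, with every replicate also reaching it, limit read from the data; inconclusive = only one of the two criteria met; inactive = mean below limit and not every replicate reaching it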
Target sequence (P55789 whole entry, looked up): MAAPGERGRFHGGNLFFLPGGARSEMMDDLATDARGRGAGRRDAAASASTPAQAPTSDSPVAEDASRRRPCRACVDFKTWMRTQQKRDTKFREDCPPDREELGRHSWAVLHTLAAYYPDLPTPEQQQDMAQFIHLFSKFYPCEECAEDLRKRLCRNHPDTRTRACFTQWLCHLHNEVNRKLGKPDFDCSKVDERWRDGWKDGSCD
T cell modulator: modulators of CD8 T cell-vesicle binding, primary screen, mouse 2C CD8+ T cells, flow cytometry. 2C CD8+ T cell-vesicle binding; hits give low values. response (vesicle binding), % at 7 µM. hit rate 0.068% among 330,000. AID 2052, 2009;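 active = response, share of CD8 T cells binding vesicles, and their 90th percentile fluorescence all below set limits, cut at about 80% in these data, passing the limit was not always enough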;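 also: values below 100% mean blocked vesicle binding to the CD8+ T cells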
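System: murine 2C transgenic CD8+ T lymphocytes; also added: QL9-loaded Drosophila micro-vesicles; times: binding 1.5 h at 37 °C; measured by: flow cytometry, PE anti-B7-1 (FL2) versus Alexa647 anti-CD8 (FL8), PFA-fixed; control set: Peptide-free naked vesicles (low) and QL9 vesicles with 0.7% DMSO vehicle (high)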
Glyco luc inh: increase of ERlucT glycosylation luciferase signal, primary screen, N-linked glycosylation inhibitor project, D54 ERlucT cells, luminescence, set 2. D54 ERlucT glycosylation luciferase reporter, 24 h; percent of 100 nM tunicamycin response. reporter increase, % at 12.5 µM. hit rate 0.23% among 360,000;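 active = mean luciferase reporter signal, scaled so untreated is 0 and the glycosylation-blocking control 100, at or above a set limit in every replicate; inconclusive = mean reaches the limit but not every replicate does; inactive = mean below the limit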;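 also: luciferase carries N-glycosylation sites so blocking glycosylation raises the light; 0% = median of neutral control wells and 100% = median of 100 nM tunicamycin wells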
The depositor's hits bear a star; ? = inconclusive; nt = no result given; ! = not confirmed by another sample. The entries come from a sample that favours hits as a whole.

SMILES	ALR inh	T cell modulator	Glyco luc inh
CCc1nnc(NS(=O)(=O)c2ccc(NC(=S)NC(=O)c3ccc(Br)cc3)cc2)s1	46.6	205.5	3.3
COc1ccc(NC2CCCN(C(=O)c3cc(CC(C)C)nc(N)n3)C2)cc1 (stereo not given)	93.4*	304.9	3.3
CCC(C)N1CC(O)=C(c2nc3ccccc3[nH]2)C1=N (stereo not given)	81.7*	210.9	3.0
O=C(CSc1nnc2ccc(-c3ccc(F)cc3)nn12)NCC1CCCO1 (stereo not given)	-4.1	411.5	0.9
CCN(CC)c1ccc(NC(=O)C2=CC=CN3CCS(=O)(=O)N=C23)cc1	99.2*	0.0*	1.1
COc1ccc(C(c2c[nH]c3ccccc23)c2c[nH]c3ccccc23)cc1O	87.9*	198.0	0.4
Cc1occc1C(=O)Nc1c(F)c(F)c(F)c(F)c1F	97.5*	257.5	2.5
COc1cc(C(=O)OCCc2cc3ccccc3c(=O)o2)cc(OC)c1OC	-11.6	227.1	27.0*
Cn1c(SCC(=O)c2cc3ccccc3o2)nnc1-c1ccccc1	96.7*	338.4	8.6
CCN(C[C@H]1N[C@@](CC)(C(=O)OC)[C@H]2C(=O)N(Cc3ccccc3)C(=O)[C@@H]12)S(=O)(=O)c1ccc(OC(F)(F)F)cc1	nt	228.3	-4.6
Cc1ccc(C(=O)CSc2nc(C(C)C)nc3ccccc23)cc1	98.4*	125.2	-0.1
Cc1noc(C)c1COc1ccc(C(=O)NNC(=O)c2ccccc2F)cc1	-3.7	390.7	26.8*
c1ccc(N2CCN(c3c4c(nc5ncnn35)CCC4)CC2)cc1	nt	nt	-1.2
NS(=O)(=O)c1ccc(Nc2nc(-c3ccc(F)cc3)cs2)cc1	46.2	216.8	-1.6
CCCCCOCC1CC(C/C(C)=N/NC(N)=S)C(=O)O1 (stereo not given)	0.9	102.6	1.0
COc1ccnc(CS(=O)c2nc3cc(OC(F)F)ccc3[nH]2)c1OC (stereo not given)	-9.7	255.9	nt
Cc1nn(-c2cccc(Cl)c2)c2nc(-c3ccco3)cc(C(=O)O)c12	20.0	271.0	3.5
Cn1c(N)c(C(C[N+](=O)[O-])c2c(F)cccc2Cl)c(=O)n(C)c1=O (stereo not given)	nt	238.3	-5.1
Cc1cc(C(=O)CSc2cccc[n+]2[O-])c(C)n1-c1ccccc1	-14.8	694.4	-18.1
NS(=O)(=O)c1ccc(CNc2ccc3ccccc3n2)cc1	-5.8	364.9	4.9
CN1/C(=C\C(=O)c2cccnc2)C(C)(C)c2ccccc21	17.3	345.6	1.0
Cn1c(-c2ccccc2)cnc1NCc1ccccc1	74.3	193.7	2.1
COC(=O)c1ccc(CSc2ncnc3ccccc23)o1	-0.6	721.4	0.2
COc1ccc(-c2[nH]c(-c3ccc(Cl)cc3)nc2SCC(=O)Nc2nccs2)cc1	93.6*	632.6	4.0
CCOC(=O)CSc1cc(C)c(C#N)c2nc3ccccc3n12	98.7*	390.2	16.9
SMILES	ALR inh	T cell modulator	Glyco luc inh
CCOc1ccc(OCCC(=O)N(CCC2=CCCCC2)c2c(N)n(Cc3ccccc3)c(=O)[nH]c2=O)cc1	-1.1	366.5	-0.6
COC(=O)Cc1c(C)nc2nc(NCc3ccc(Cl)cc3)[nH]n2c1=O	nt	111.5	4.5
CC(C)(CNS(=O)(=O)c1ccc2ccccc2c1)N1CCOCC1	6.4	766.3	-1.5
O=C(Cc1ccc2c(c1)OCCO2)N1CCN(S(=O)(=O)c2cccc(C(F)(F)F)c2)CC1	89.5*	206.7	1.1
CCOc1cc(N2CCOCC2)c(OCC)cc1NC(=O)c1nn(CC)c(=O)c2ccccc12	-76.2	223.2	-7.6
Cc1oc(-c2ccccc2F)nc1CS(=O)(=O)CC(=O)N1CCN(c2ccccc2)CC1	20.9	617.1	2.1
CC(=O)Nc1ccc(-c2ccnc3c2CC(C(=O)NCC2CCOCC2)O3)cc1 (stereo not given)	nt	nt	15.6
Cc1ccc(OCCNC(=O)C(=O)NCc2ccco2)cc1	-1.4	199.2	26.4*
CCOC(=O)C(=O)N/N=C/c1ccc(F)cc1	-10.9	360.6	0.0
COc1ccc(Cl)cc1NC(=O)COc1ccc(S(=O)(=O)N2CCOCC2)cc1C	-8.7	250.9	0.1
COc1ccc(OC)c(-n2c(-c3cc(-c4ccc(F)cc4)n[nH]3)n[nH]c2=S)c1	42.1	376.2	4.4
Cc1c(NC(=O)c2ccc(=O)oc2)c(=O)n(-c2ccccc2)n1C	88.2*	287.3	3.2
CCc1c(O)nc(SCC(=O)N2CCc3cc(OC)c(OC)cc3[C@@H]2C)[nH]c1=O	99.4*	313.4	0.5
CC(C)CNC(=O)c1ccccc1NC(=O)c1ccc(CSc2ccccc2)cc1	-3.3	387.0	-7.0
NC(N)=NC1=NC(=O)C(Cc2ccccc2Cl)S1 (stereo not given)	2.0	362.5	-1.9
Cc1ccc(NC(=O)c2ccc(OC(F)(F)F)cc2)cc1S(=O)(=O)N(C)C	-10.5	335.9	-5.6
Cc1[nH]n(-c2nc(-c3cccc([N+](=O)[O-])c3)cs2)c(=O)c1C	96.9*	204.3	3.0
Cc1ccc(CNC(=O)C(C)C2Sc3ccccc3NC2=O)cc1 (stereo not given)	-5.8	798.6	-2.3
Cc1cccc(Sc2c([N+](=O)[O-])ncn2C)n1	26.4	571.8	1.7
CCN(CC)c1ccc(Nc2nc(N3CCOCC3)c3ccccc3n2)cc1	99.3*	157.5	-1.7
Cc1ccc(-c2ccc(CCC(=O)O)n2NC(=O)c2ccco2)cc1	91.9*	303.0	-0.3
CCOC(=O)c1ccc2c(c1)NCc1cccc(OC)c1O2	1.1	121.5	-1.3
COc1cccc(C(=O)COc2ccccc2-c2ccccc2)c1	1.2	645.4	-4.1
O=C(COc1ccccc1)N1CCNC1=O	-5.3	382.3	2.4
CN(C)c1ccc(N2C(=O)CSC2=S)cc1	33.8	721.7	1.5
SMILES	ALR inh	T cell modulator	Glyco luc inh
O=C(CNC(=O)c1ccc(Br)cc1)NCC(=O)OCC(=O)c1ccc([N+](=O)[O-])cc1	-16.6	404.1	2.4
CC(Sc1nnc(-c2ccccc2F)n1C1CC1)C(=O)NCc1ccco1 (stereo not given)	-1.9	715.1	0.7
CC1(C)CC(=O)C=C(c2ccc(-c3ccccc3)cc2)C1=O	nt	nt	0.6
O=C1Nc2ccc3c(c2C1=Cc1cc2c(cc1Br)OCO2)OCO3	nt	nt	9.3
CCOC(=O)C(=NC(C)CC)NNc1cccc(C(F)(F)F)c1 (stereo not given)	nt	365.8	1.8
O=C(NCCNC(=O)c1cc(Cl)ccc1Cl)c1cnccn1	2.0	411.1	0.4
COc1ccc(NC(=O)C2Cc3c(-c4cccc(F)c4)ccnc3O2)cc1 (stereo not given)	nt	nt	2.2
C=CCc1cc(OC)ccc1OCC(O)CN1CCN(c2ccc(OC)cc2)CC1 (stereo not given)	79.4*!	327.3	-1.7
Cc1ccc(-c2nnn(CC(=O)N(CC3CCCO3)C(C(=O)NCC3CCCO3)c3ccc(F)cc3)n2)o1 (stereo not given)	-3.5	304.9	2.7
COc1ccc(-c2nc(CS(=O)(=O)CC(=O)NCc3cccc(F)c3)c(C)o2)cc1	97.1*	311.5	0.2
C=CC[C@H](CC(=O)NCCO)C(=O)N[C@H](COC(=O)[C@@H](CC=C)Cc1ccc(F)cc1)C(C)(C)C	nt	221.0	-2.0
CCCCN(CC(=O)NCc1ccc(Cl)cc1)S(=O)(=O)c1ccc2c(c1)OCCO2	-18.8	263.5	0.0
Cc1ccc(S(=O)(=O)N2C[C@H]3C(=O)C[C@@H](c4cccc(Cl)c4)N(S(=O)(=O)c4ccc(C)cc4)[C@H]3C[C@H]2c2ccc(Cl)cc2)cc1	nt	nt	-8.5
COc1cc(/C=C2\SC(=S)N(NC(=O)c3cccc(O)c3)C2=O)ccc1O	95.5*	204.5	2.4
